The values below come from publication PMC4384654 (ChemMedChem, 2014).

Data set [1] has as its target T1, FAAH prepared from rat brain homogenates (Rattus norvegicus, UniProt P97612).
T1 sequence (P97612 1-579): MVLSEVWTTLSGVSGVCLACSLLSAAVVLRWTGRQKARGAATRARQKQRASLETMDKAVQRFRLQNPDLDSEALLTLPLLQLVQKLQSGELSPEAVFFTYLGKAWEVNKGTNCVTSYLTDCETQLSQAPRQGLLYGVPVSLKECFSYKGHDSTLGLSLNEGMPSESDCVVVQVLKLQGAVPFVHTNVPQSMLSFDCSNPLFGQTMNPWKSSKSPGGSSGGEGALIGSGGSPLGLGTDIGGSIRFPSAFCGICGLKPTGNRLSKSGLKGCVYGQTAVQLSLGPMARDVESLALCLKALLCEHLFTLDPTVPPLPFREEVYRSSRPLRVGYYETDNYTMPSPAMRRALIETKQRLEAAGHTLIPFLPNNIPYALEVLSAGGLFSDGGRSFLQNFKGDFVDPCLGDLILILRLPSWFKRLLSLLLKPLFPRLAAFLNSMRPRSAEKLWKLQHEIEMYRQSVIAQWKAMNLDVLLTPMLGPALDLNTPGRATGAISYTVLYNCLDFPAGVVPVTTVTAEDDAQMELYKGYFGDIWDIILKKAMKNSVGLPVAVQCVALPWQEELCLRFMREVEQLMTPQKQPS
In words: In vitro rat FAAH radiometric assay. Conditions: read-out: r-FAAH IC50; rat brain homogenate, mean ± SEM (n=3). It counts as biochemical.

Data set [2] in a line: In vitro rat plasma stability assay. Format: in vitro ADME. Conditions: 37 °C, 1.0 μM. The method, boiled down: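 Test compound at 1.0 µM final was incubated at 37 °C in rat plasma (prewarmed 30 min) containing 10% DMSO. Samples at 0, 30, 60, 120, 240, 360 and 420 min were quenched in cold CH3CN with 200 nM warfarin internal standard and centrifuged. Supernatant was quantified by LC-MS/MS (MRM). Internal-standard-normalised response was plotted over time. Run in triplicate.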

The nature of data set [3]: In vitro mouse liver microsomes. Format: in vitro ADME. Conditions: 5 μM compound, mean of three determinations. In a few lines: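 Test compound at 5 µM (0.1% DMSO) was preincubated 15 min with 1.25 mg/mL mouse liver microsomes in 100 mM Tris-HCl pH 7.4. At time zero, NADP 1 mM, G6P 20 mM, MgCl2 2 mM and G6P dehydrogenase 2 Units were added; shaken at 37 °C. Samples at 0–60 min were quenched in acetonitrile with warfarin internal standard and analysed by LC-MS/MS (MRM). A no-cofactor control was sampled at the end.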
Background: Liver microsomes are vesicles of endoplasmic reticulum, rich in cytochrome P450 enzymes.

Data set [4] is described as follows: Aqueous kinetic solubility assay. Conditions: Phosphate buffered saline, pH 7.4, single determination. Format: physicochemical. In a few lines:
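Test compound from a 10 mM DMSO stock was added to PBS pH 7.4 at a target 250 µM (2.5% DMSO final). Shaken 24 h at 25 °C, then centrifuged. Supernatant was analysed by UPLC/MS with UV at 215 nm. Solubility = peak-area ratio against a 250 µM reference in 1:1 CH3CN-H2O × reference concentration × dilution factor.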

The next data set deals with T2, human FAAH-1 (Homo sapiens, UniProt O00519).
T2 sequence (O00519 1-579): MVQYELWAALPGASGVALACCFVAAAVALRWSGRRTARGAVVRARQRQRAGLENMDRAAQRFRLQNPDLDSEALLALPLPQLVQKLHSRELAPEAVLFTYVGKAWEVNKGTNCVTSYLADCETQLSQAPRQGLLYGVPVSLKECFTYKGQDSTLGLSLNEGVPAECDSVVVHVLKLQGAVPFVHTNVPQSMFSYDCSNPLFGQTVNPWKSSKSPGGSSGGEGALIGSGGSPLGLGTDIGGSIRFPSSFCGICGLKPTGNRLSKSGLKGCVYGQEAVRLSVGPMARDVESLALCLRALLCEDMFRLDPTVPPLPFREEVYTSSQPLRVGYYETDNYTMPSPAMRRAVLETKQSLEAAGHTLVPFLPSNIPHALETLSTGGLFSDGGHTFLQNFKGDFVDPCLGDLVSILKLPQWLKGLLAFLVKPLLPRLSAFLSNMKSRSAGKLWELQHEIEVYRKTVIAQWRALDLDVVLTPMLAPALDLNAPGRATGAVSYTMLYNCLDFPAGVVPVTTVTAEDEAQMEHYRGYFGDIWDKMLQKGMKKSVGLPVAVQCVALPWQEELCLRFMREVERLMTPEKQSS
In words: In vitro human FAAH fluorescent assay. It counts as biochemical. To be noted: h-FAAH-1 vs r-FAAH.

The target in the next data set is T3, purified rat MGL (Rattus norvegicus, UniProt Q8R431).
T3 sequence (Q8R431 1-303): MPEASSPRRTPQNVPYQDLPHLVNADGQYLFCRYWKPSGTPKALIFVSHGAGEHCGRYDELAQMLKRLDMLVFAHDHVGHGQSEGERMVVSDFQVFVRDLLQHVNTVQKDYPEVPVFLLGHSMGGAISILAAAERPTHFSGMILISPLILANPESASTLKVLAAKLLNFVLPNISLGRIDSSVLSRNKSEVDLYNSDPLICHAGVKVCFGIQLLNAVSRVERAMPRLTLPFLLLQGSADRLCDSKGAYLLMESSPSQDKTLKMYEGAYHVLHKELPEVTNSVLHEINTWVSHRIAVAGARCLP
In words: MGL activity assay. Format: biochemical. To be noted: tested at concentrations up to 100 μM (Figure S1).

A word on the IC50: it is the concentration at which inhibition is half-maximal. On to `O=C(NC1CCCCC1)Oc1cccc(-c2ccccc2)c1` [Compound 1a, URB524, reference compound], for which, in data set [1], the IC50 came out at 5.7 ± 1.2 nM. In data set [2], the Plasma half-life is 62 ± 19 min. The “MLM Stab. half-life” value in data set [3] is less than 5 min. In data set [4], this compound came in with a Kinetic sol. of 6 µM.
Regarding `COc1cc(Cn2cc(COC(=O)NC3CCCCC3)nn2)cc(OC)c1` [Compound 27, [1-[(3,5-dimethoxyphenyl)methyl]triazol-4-yl]methyl N-cyclohexylcarbamate], in data set [1], the IC50 stood at 10.5 ± 2.9 nM. Further, at human FAAH-1, the “Higher potency on h-FAAH-1 with respect to r-FAAH” value came out at 3 fold. For the same compound, the “Inhibition of MGL activity” value on purified rat MGL was “None of the compounds inhibited MGL activity”. Also, the “MLM Stab. half-life” value in data set [3] is 5 min. For the same compound, the Kinetic sol. in data set [4] was 18 µM.
In the case of `COc1cccc(Cn2cc(CNC(=O)OCc3cn(Cc4cccc(OC)c4)nn3)nn2)c1` [Compound 34b, [1-[(3-methoxyphenyl)methyl]triazol-4-yl]methyl N-[[1-[(3-methoxyphenyl)methyl]triazol-4-yl]methyl]carbamate], the IC50 in data set [1] is 3.9 ± 0.7 nM. Further, the “Inhibition of MGL activity” value on purified rat MGL is on record as “None of the compounds inhibited MGL activity”. The “MLM Stab. half-life” value in data set [3] came to 6 min. Besides, in data set [4], the Kinetic sol. was 174 µM.
Taken in the same sequence, the figures for `COc1ccc(Cn2cc(CNC(=O)OCc3cn(Cc4cccc(OC)c4)nn3)nn2)cc1` [Compound 40, [1-[(3-methoxyphenyl)methyl]triazol-4-yl]methyl N-[[1-[(4-methoxyphenyl)methyl]triazol-4-yl]methyl]carbamate] were 5.8 ± 0.6 nM, “None of the compounds inhibited MGL activity”, 8 min and 152 µM.
